# Experimental data reported in ChEMBL document CHEMBL1144494, “Synthesis of diverse analogues of Oenostacin and their antibacterial activities” (Bioorg Med Chem, 2007).
# How the values were obtained:
# [1] = test system: Staphylococcus epidermidis; assay: Antibacterial activity against Staphylococcus epidermidis; format: functional, organism-based
# Method in brief: (§1)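 Twofold serial broth dilution in nutrient broth across eight tubes, with broth alone as control. Each tube received 10 µl of diluted log-phase culture at a titre of 10^4 cfu/ml. Incubation at 37 °C, with growth read by turbidity. EC50 values are means of three experiments run in triplicate.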
# Staphylococcus aureus = assay: Antibacterial activity against Staphylococcus aureus; format: functional, organism-based; method in brief: as §1
smiles,measurement,setting,value
Cc1cc(O)c(C=O)c(O)c1,EC50,[1],1640 nM
same,EC50,Staphylococcus aureus,1640 nM
COc1cc(O)cc(C(=O)O)c1C=O,EC50,[1],2550 nM
same,EC50,Staphylococcus aureus,> 5000 nM
O=C(O)CCCC(=O)c1ccc(O)c(O)c1O,EC50,[1],1040 nM
same,EC50,Staphylococcus aureus,2080 nM
COC(=O)c1cc(O)cc(OC)c1C=O,EC50,[1],2380 nM
same,EC50,Staphylococcus aureus,4760 nM
O=Cc1c(O)cc(O)cc1C(=O)O,EC50,[1],1370 nM
same,EC50,Staphylococcus aureus,> 5000 nM
O=C(O)/C=C/c1cc(O)c(O)c(O)c1,EC50,[1],630 nM
same,EC50,Staphylococcus aureus,1260 nM
CC(=O)c1cc(O)c(O)c(O)c1,EC50,[1],1480 nM
same,EC50,Staphylococcus aureus,2960 nM
O=C(O)c1cc(O)cc(O)c1CO,EC50,[1],670 nM
same,EC50,Staphylococcus aureus,670 nM
O=C(O)/C=C/c1ccc(O)c(O)c1 [CAFFEIC ACID],EC50,[1],2780 nM
same,EC50,Staphylococcus aureus,2780 nM
COC(=O)CC/C=C/c1c(O)cc(C(=O)O)cc1O [OENOSTACIN],EC50,[1],120 nM
same,EC50,Staphylococcus aureus,120 nM
Cc1cc(O)cc(O)c1 [ORCINOL],EC50,[1],4030 nM
same,EC50,Staphylococcus aureus,4030 nM
Oc1cccc(O)c1O [PYROGALLOL],EC50,[1],990 nM
same,EC50,Staphylococcus aureus,490 nM
